From ChEMBL document CHEMBL4359878, “Discovery of 4-piperazinyl-2-aminopyrimidine derivatives as dual inhibitors of JAK2 and FLT3” (Eur J Med Chem, 2019) come the findings set out here.

In general, inhibition refers to the change of the read-out against control, counted positive when it falls. The IC50 is the concentration that gives 50% inhibition.

Assay [1] relates to HEL. As to the kind of experiment: Induction of cell cycle arrest in human HEL cells assessed as accumulation at G2 phase at 1 uM after 72 hrs by propidium iodide-staining based flow cytometry (reference value: 15.10%). The class given is functional. The gist of the method:
(§1)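 Subconfluent HEL cells were treated for 72 h at 0.33, 1.0, 3.0 or 9.0 μM, with untreated cells as control. Cultures were pulsed with 10 μM BrdU for 30 min at 37 °C before harvest, then PBS-washed, fixed in 70% ethanol and denatured in 2 M HCl. After neutralization, cells were stained with fluorescein anti-BrdU antibody and propidium iodide. DNA content was measured by flow cytometry with 488 nm excitation.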
Background: Flow cytometry measures light scatter and fluorescence of single cells or particles in a stream.

Assay [2] concerns HEL. As to the kind of experiment: Induction of apoptosis in human HEL cells assessed as viable cells at 0.33 uM after 72 hrs by FITC-annexin V/propidium iodide-double staining based flow cytometry (reference value: 93.77%). In kind it is functional. The note with it: read-out: Activity.
For assay [3], the system named is HEL. In words: Induction of apoptosis in human HEL cells assessed as viable cells at 9 uM after 72 hrs by FITC-annexin V/propidium iodide-double staining based flow cytometry (reference value: 93.77%). In kind it is functional. As to conditions: read-out: Activity.
In assay [4] the test system is HEL. As to the kind of experiment: Induction of apoptosis in human HEL cells assessed as necrotic cells at 9 uM after 72 hrs by FITC-annexin V/propidium iodide-double staining based flow cytometry (reference value: 2.40%). The class given is functional.
Assay [5] has as its system HEL. In words: Induction of cell cycle arrest in human HEL cells assessed as accumulation at G1 phase at 9 uM after 72 hrs by propidium iodide-staining based flow cytometry (reference value: 43.12%). In kind it is functional. In outline: as §1
For assay [6], the system named is HEL. In words: Induction of apoptosis in human HEL cells assessed as late apoptotic cells at 0.33 uM after 72 hrs by FITC-annexin V/propidium iodide-double staining based flow cytometry (reference value: 1.63%). The class given is functional.
In assay [7] the test system is HEL. As to the kind of experiment: Induction of apoptosis in human HEL cells assessed as necrotic cells at 0.33 uM after 72 hrs by FITC-annexin V/propidium iodide-double staining based flow cytometry (reference value: 2.40%). In kind it is functional.
Assay [8] has as its system HEL. As to the kind of experiment: Induction of cell cycle arrest in human HEL cells assessed as accumulation at G2 phase at 0.33 uM after 72 hrs by propidium iodide-staining based flow cytometry (reference value: 15.10%). The class given is functional. The gist of the method:
as §1

In assay [9] the test system is HEL. In words: Induction of cell cycle arrest in human HEL cells assessed as accumulation at G1 phase at 3 uM after 72 hrs by propidium iodide-staining based flow cytometry (reference value: 43.12%). The class given is functional. In outline:
as §1

Assay [10] relates to HEL. In words: Induction of cell cycle arrest in human HEL cells assessed as accumulation at G2 phase at 9 uM after 72 hrs by propidium iodide-staining based flow cytometry (reference value: 15.10%). The class given is functional. The gist of the method: as §1
Assay [11] concerns HEL. As to the kind of experiment: Induction of cell cycle arrest in human HEL cells assessed as accumulation at S phase at 0.33 uM after 72 hrs by propidium iodide-staining based flow cytometry (reference value: 41.47%). In kind it is functional. In outline:
as §1

Assay [12] has as its target Receptor-type tyrosine-protein kinase FLT3 (Homo sapiens) (UniProt P36888). The note with it: at 100 nM.
The test system of assay [13] is HEL. In words: Induction of apoptosis in human HEL cells assessed as early apoptotic cells at 9 uM after 72 hrs by FITC-annexin V/propidium iodide-double staining based flow cytometry (reference value: 2.23%). The class given is functional.
Assay [14] has as its system HEL. In words: Induction of cell cycle arrest in human HEL cells assessed as accumulation at S phase at 1 uM after 72 hrs by propidium iodide-staining based flow cytometry (reference value: 41.47%). In kind it is functional. In outline: as §1
For assay [15], the system named is HEL. As to the kind of experiment: Induction of apoptosis in human HEL cells assessed as viable cells at 1 uM after 72 hrs by FITC-annexin V/propidium iodide-double staining based flow cytometry (reference value: 93.77%). In kind it is functional. The note with it: read-out: Activity.
The subject of assay [16] is HEL. As to the kind of experiment: Induction of apoptosis in human HEL cells assessed as necrotic cells at 1 uM after 72 hrs by FITC-annexin V/propidium iodide-double staining based flow cytometry (reference value: 2.40%). In kind it is functional.
The target of assay [17] is Tyrosine-protein kinase JAK2 (Homo sapiens, UniProt O60674). As to the kind of experiment: Inhibition of N-terminal His-tagged human JAK2 catalytic domain (826 to 1132 resiudes) expressed in baculovirus expression system using FAM-labeled peptide as substrate preincubated for 10 mins followed by substrate addition measured after 1 hr in presence of ATP by mobility shift assay. In outline: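 Caliper mobility-shift assay with recombinant kinase in 50 mM HEPES pH 7.5, 0.0015% Brij-35. Compound was diluted from DMSO and preincubated with enzyme for 10 min at room temperature. FAM-labeled peptide plus ATP was then added and the reaction run for 1 h at 28 °C. It was stopped with an EDTA (50 mM) buffer. Conversion gave percent inhibition relative to max/min controls, and IC50 came from a four-parameter Hill fit. Duplicate wells were used.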

Assay [18] has as its system HEL. As to the kind of experiment: Induction of cell cycle arrest in human HEL cells assessed as accumulation at S phase at 3 uM after 72 hrs by propidium iodide-staining based flow cytometry (reference value: 41.47%). The class given is functional. In outline:
as §1

The subject of assay [19] is HEL. As to the kind of experiment: Induction of apoptosis in human HEL cells assessed as late apoptotic cells at 1 uM after 72 hrs by FITC-annexin V/propidium iodide-double staining based flow cytometry (reference value: 1.63%). In kind it is functional.
The subject of assay [20] is HEL. As to the kind of experiment: Induction of cell cycle arrest in human HEL cells assessed as accumulation at G2 phase at 3 uM after 72 hrs by propidium iodide-staining based flow cytometry (reference value: 15.10%). In kind it is functional. In outline:
as §1

Tyrosine-protein kinase JAK2, sequence (O60674 whole entry, the tested form may be a part): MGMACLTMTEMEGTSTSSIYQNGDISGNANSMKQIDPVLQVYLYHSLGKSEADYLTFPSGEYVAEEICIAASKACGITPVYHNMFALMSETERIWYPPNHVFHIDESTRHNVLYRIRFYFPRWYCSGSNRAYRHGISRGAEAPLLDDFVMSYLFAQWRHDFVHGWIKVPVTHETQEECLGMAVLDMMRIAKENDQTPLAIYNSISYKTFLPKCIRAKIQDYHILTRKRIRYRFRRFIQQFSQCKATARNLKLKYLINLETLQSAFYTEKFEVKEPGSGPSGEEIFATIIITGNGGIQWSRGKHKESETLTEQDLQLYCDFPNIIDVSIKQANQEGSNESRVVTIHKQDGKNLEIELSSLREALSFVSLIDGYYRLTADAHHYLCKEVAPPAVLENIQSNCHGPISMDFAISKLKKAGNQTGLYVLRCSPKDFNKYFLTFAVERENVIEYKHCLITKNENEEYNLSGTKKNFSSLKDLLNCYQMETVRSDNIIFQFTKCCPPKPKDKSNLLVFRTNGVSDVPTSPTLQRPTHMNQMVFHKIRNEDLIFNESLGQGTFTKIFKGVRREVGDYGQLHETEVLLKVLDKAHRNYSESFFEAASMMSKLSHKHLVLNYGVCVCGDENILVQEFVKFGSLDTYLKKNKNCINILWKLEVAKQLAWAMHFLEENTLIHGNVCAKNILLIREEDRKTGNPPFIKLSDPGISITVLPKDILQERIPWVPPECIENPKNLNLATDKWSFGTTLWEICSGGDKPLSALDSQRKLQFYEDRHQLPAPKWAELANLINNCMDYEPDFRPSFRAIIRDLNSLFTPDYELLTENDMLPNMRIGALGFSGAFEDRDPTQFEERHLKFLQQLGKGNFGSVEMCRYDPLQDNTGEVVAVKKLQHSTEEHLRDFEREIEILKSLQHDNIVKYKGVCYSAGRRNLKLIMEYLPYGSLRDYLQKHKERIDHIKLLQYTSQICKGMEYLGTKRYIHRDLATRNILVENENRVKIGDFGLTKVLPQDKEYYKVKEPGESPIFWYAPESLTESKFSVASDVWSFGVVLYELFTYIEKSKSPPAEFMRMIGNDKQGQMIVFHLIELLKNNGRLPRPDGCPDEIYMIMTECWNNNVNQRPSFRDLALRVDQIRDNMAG
Receptor-type tyrosine-protein kinase FLT3 (Homo sapiens), sequence (P36888 whole entry): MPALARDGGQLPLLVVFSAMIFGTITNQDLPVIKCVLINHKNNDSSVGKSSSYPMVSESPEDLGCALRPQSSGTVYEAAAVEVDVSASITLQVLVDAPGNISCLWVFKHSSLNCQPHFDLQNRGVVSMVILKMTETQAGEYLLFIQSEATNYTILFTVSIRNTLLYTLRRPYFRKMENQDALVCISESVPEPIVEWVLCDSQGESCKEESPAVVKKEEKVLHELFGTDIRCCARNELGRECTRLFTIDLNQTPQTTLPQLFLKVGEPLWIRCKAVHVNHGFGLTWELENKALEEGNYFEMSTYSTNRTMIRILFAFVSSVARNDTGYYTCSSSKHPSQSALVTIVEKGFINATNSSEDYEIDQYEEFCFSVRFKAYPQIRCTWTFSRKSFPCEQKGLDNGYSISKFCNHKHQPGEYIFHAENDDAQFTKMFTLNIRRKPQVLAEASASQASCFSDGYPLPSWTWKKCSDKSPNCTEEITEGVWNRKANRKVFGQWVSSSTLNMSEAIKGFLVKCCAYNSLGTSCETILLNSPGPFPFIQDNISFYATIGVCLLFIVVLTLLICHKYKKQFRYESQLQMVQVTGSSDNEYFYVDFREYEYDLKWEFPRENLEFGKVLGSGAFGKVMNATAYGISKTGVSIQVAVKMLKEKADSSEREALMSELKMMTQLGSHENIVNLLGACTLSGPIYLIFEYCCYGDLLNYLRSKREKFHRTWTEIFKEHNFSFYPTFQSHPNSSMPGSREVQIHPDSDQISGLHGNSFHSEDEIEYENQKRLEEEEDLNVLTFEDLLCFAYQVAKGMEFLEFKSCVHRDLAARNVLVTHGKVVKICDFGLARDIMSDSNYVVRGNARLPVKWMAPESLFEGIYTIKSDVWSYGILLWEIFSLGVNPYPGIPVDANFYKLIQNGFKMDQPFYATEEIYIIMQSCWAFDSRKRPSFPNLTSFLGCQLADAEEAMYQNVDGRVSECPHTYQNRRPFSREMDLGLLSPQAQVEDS

In the case of `CC(=O)c1ccc(NC(=O)N2CCN(c3ccnc(Nc4ccc(N5CCOCC5)cc4)n3)CC2)cc1`, the Activity is given as 6.97% in the assay with HEL [1]; 9.77% in the assay on HEL [4]; 78.05% in the assay with HEL [5]; 4.3% in the assay with HEL [6]; 3.3% in the assay with HEL [7]; 7.31% with HEL [8]. The Activity in the assay with HEL [9] stood at 71.85%; with HEL [10], 2.07%; in the assay on HEL [11], 38.62%; in the assay with HEL [13], 35.53%; in the assay on HEL [14], 31.59%; with HEL [16] it was 12.73%. The Activity in the assay with HEL [18] came out at 22.24%; in the assay on HEL [19], 22.4%; in the assay on HEL [20] it was 5.91%. In the assay with HEL [2], the viability at 0.33 µM is 88.3%. In addition, the viability at 9 µM with HEL [3] was 24.3%. Moreover, the inhibition in assay [12] was 80.7%. Moreover, the viability at 1 µM in the assay with HEL [15] turned out to be 47.9%. Besides, the IC50 in assay [17] worked out at 27 nM.
